PGE2 EP2 inh – blocks the human prostaglandin E2 receptor EP2; P43116; C6 glioma cells expressing human EP2, cAMP TR-FRET; cells stimulated with saturating PGE2; inhibition, % at 25 µM; 260,000 compounds, 0.52% hits; AID 1422;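 active means percent inhibition above 40 after rounding to a whole number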;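 further: rat C6 glioma host cells with rolipram phosphodiesterase inhibitor present; the protocol text gives 20 µM as final concentration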
GASC-1 inh – inhibitors of human GASC-1 (JMJD2C) demethylase; Q9H3R0; GST-JMJD2C(1-420) H3K9me3 demethylation, DELFIA europium; inhibition, % at 2.35 µM; 330,000 compounds, 0.069% hits;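 active means more than half of a compound's replicate wells show inhibition beyond 50%, single wells judged on their own value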;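 further: signal counts dimethyl H3K9 product captured on neutravidin plate; 0% = median of DMSO wells and 100% = 0.3 times that DMSO median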
Target sequence (Q9H3R0 1-420 limits assumed): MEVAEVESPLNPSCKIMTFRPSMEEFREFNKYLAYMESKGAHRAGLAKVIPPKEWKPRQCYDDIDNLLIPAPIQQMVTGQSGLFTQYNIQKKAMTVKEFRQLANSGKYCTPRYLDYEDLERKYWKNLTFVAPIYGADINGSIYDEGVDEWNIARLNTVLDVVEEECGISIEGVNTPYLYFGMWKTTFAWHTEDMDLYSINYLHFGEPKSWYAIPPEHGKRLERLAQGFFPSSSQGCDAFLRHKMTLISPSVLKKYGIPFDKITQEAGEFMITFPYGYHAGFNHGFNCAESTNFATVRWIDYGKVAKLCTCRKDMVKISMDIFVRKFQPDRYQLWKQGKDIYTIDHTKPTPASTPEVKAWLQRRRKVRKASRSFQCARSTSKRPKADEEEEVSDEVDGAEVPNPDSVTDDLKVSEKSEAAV
NR2E3 ag-1 – activates human photoreceptor nuclear receptor NR2E3. 320,000 compounds, 0.12% hits. inhibition of corepressor binding, % at 4.78 µM. GST-NR2E3/biotin-RetCOR TR-FRET, 1536-well. Q9Y5X4;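 active means percent inhibition above the cutoff of mean plus 3 SD of all tested compounds, set per screening campaign, cut at about 20% in these data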;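 further: 0% = DMSO wells and 100% = biotin wells as full block of FRET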
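system = GST-tagged NR2E3 plus biotinylated RetCOR corepressor | input = 1.35 nM GST-NR2E3 | also added = 7 nM biotin-RetCOR | schedule = 5 h incubation at 4 °C | measured by = TR-FRET with europium anti-GST and streptavidin-D2, 340 nm excitation | read-out = percent loss of FRET ratio relative to control wells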
NR2E3 ag-2 – human photoreceptor-specific nuclear receptor agonism. 360,000 compounds, 0.35% hits. inhibition of corepressor binding, % at 3.98 µM. CHO-S Gal4-NCOR/VP16-NR2E3 two-hybrid, luciferase. Q9Y5X4;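 active means inhibition above the mean of all tested compounds plus 3 SD, cut at about 70% in these data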;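 further: 0% = DMSO with NR2E3 transfected cells and 100% = cells lacking NR2E3 construct; higher means lower luciferase signal from less NR2E3 corepressor binding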
EP2 modulator – EP2 receptor (human) modulation | P43116 | EP2-expressing cells, cAMP HTRF FRET, PGE2 co-stimulation | induction, % at 25 µM | 260,000 compounds, 0.83% hits | AID 940;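 active means compounds whose cAMP rise, as percent of the full-agonist control response, exceeds 60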;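 further: rat C6 glioma line stably carrying human EP2 under a CMV promoter; the protocol text gives 20 µM as final concentration; 100% = response of wells given 1 µM PGE2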
Furin inhibitor – blocks human furin protease activity; P09958; purified furin, fluorogenic substrate cleavage; inhibition, % at 20 µM or 30 µM; 220,000 compounds, 0.061% hits; in the data active means inhibition above about 25%
NR2E3 ag conf – confirmation of human NR2E3 agonists. shares compounds with NR2E3 ag-2. CHO-S mammalian two-hybrid NR2E3-NCOR, luciferase luminescence. inhibition, % at 3.98 µM. 2,300 compounds, 51% hits;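 active means average inhibition above a cutoff equal to the mean inhibition of all tested compounds plus one SD, cut at about 70% in these data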;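 further: 0% = DMSO in NR2E3 cells and 100% = DMSO in cells lacking NR2E3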
GAL4-VP16 luc – reduces GAL4-VP16 reporter signal in NR2E3 counterscreen; shares compounds with NR2E3 ag-2; CHO-S GAL4-VP16 luciferase reporter, luminescence; inhibition, % at 3.98 µM; 2,300 compounds, 29% hits; AID 624379;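 active means mean inhibition above a cutoff equal to the average over all tested compounds plus one standard deviation, cut at about 70% in these data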;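 further: luciferase from a UAS reporter driven by GAL4-VP16 transactivation; 0% = DMSO with VP16-transfected cells and 100% = DMSO with cells lacking VP16; higher means less reporter light so more repression of VP16 activity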
* marks the source's active call; other numbers are inactive results. Shown are actives, neighbours in structure and some others; about 1.3% of the full set was active somewhere.

What do the screens show for `CCCNc1nc2c(c(=O)n(C)c(=O)n2C)n1Cc1ccc(Cl)cc1`?
PGE2 EP2 inh: 10; EP2 modulator: -68

Results for Cc1cc(S(=O)(=O)NCCC2=CCCCC2)ccc1Br ?
GASC-1 inh: -3; NR2E3 ag-1: -3; NR2E3 ag-2: -2

Results for CN1[C@@H](C(=O)NC2CCCC2)C[C@@H](c2ccco2)NS1(=O)=O ?
EP2 modulator: -25

What do the screens show for `CC(C)[C@@H](Cn1nc(-c2ccc(F)c(F)c2)ccc1=O)NC(=O)c1nccc2ccccc12`?
EP2 modulator: -37

How did O=C(Nc1ccc2c(c1)Cc1ccccc1-2)c1ccncc1 do in these assays?
PGE2 EP2 inh: 6; GASC-1 inh: 6; NR2E3 ag-1: 5; NR2E3 ag-2: -58; EP2 modulator: -13; Furin inhibitor: -22

What do the screens show for `COc1ccc(CC(=O)Nc2cccc(S(=O)(=O)N3CCCCCC3)c2)cc1OC`?
PGE2 EP2 inh: 7; GASC-1 inh: 1; NR2E3 ag-1: -3; NR2E3 ag-2: 80*; EP2 modulator: -17; Furin inhibitor: -19; NR2E3 ag conf: 90*; GAL4-VP16 luc: 77*

Results for Cn1c(=O)c2[nH]c(CCCCCCCCc3nc4ccccc4[nH]3)nc2n(C)c1=O ?
NR2E3 ag-2: 68; NR2E3 ag conf: 79*; GAL4-VP16 luc: 61

What do the screens show for `CCOc1ccc(NS(=O)(=O)c2ccc(C(=O)N3CCCCCC3)cc2)cc1`?
GASC-1 inh: -4; NR2E3 ag-1: -4; NR2E3 ag-2: 73*; NR2E3 ag conf: 23; GAL4-VP16 luc: 47

What do the screens show for `Cn1nc(CC(=O)NCc2ccc(C(F)(F)F)cc2)c2ccccc2c1=O`?
PGE2 EP2 inh: 13; GASC-1 inh: 5; NR2E3 ag-1: 3; NR2E3 ag-2: 67; EP2 modulator: 5; Furin inhibitor: -13; NR2E3 ag conf: 91*; GAL4-VP16 luc: 79*

What do the screens show for `Cc1nn(C(C)(C)C)c(C)c1/C=N/OC(=O)Nc1ccc(Cl)c(Cl)c1`?
PGE2 EP2 inh: 9; GASC-1 inh: -6; NR2E3 ag-1: -2; NR2E3 ag-2: 92*; EP2 modulator: -12; Furin inhibitor: -6; NR2E3 ag conf: 36; GAL4-VP16 luc: 96*

Results for COc1ccc(C)cc1NS(=O)(=O)c1ccc(-c2cnc(C3CC3)o2)cc1 ?
GASC-1 inh: -4; NR2E3 ag-1: -1; NR2E3 ag-2: 103*; NR2E3 ag conf: 57; GAL4-VP16 luc: 59

What do the screens show for `NC(=O)CC(NC(=O)c1ccc(Br)cc1)c1ccc(N2CCCCCC2)c([N+](=O)[O-])c1` (stereo unspecified)?
GASC-1 inh: 0; NR2E3 ag-1: 0; NR2E3 ag-2: 48; NR2E3 ag conf: 17; GAL4-VP16 luc: 27

Results for Cn1c(=S)c2[nH]c(SCC3CCCO3)nc2n(C)c1=O (stereo unspecified) ?
NR2E3 ag-2: 53; NR2E3 ag conf: 38; GAL4-VP16 luc: -5

What do the screens show for `CCOc1ccc(C2=Nc3ccccc3C(c3ccncc3)=NN2)cc1`?
PGE2 EP2 inh: 10; EP2 modulator: -12

Results for CCCCC(=O)O[C@H]1CCC2C3CCc4cc(O)ccc4C3CC[C@@]21C (stereo partly specified) ?
PGE2 EP2 inh: 8; EP2 modulator: 19

What do the screens show for `CN(C(=O)C(C)(C)C)c1ccc(OCC(=O)N2CCc3ccccc3C2)cc1`?
GASC-1 inh: -2; NR2E3 ag-1: -4; NR2E3 ag-2: 76*; NR2E3 ag conf: 62; GAL4-VP16 luc: 63

Compound activity as filed in PubChem.
